Measurements taken from ChEMBL document CHEMBL1287795, “Synthesis and biological evaluation of 1H-benzimidazol-5-ols as potent HBV inhibitors” (Bioorg Med Chem Lett, 2010).

Tests used:
[1] = Cytotoxicity against human HepG2(2.2.15) after 9 days by neutral dye uptake method; format: cell-based; details: HepG2(2.2.15) cells
How it was run: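 Confluent 2.2.15 cells were exposed to compound in culture medium for 9 consecutive days, with untreated controls on every plate. Viability was read as neutral red uptake by absorbance at 510 nm relative to untreated cells, giving CC50. Mean and SD of three separate experiments.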

Hepatitis B virus [2] = experiment: Antiviral activity against Hepatitis B virus infected in HepG2.2.15 assessed as inhibition of HBsAg production at <245.1 +/- 4.8 uM by EIA; format: functional, organism-based; details: hepg2 2.2.15
Hepatitis B virus [3] = experiment: Antiviral activity against Hepatitis B virus infected in HepG2.2.15 assessed as inhibition of HBV replication at <245.1 +/- 4.8 uM by quantitative Southern blot hybridization analysis; format: functional, organism-based; details: hepg2 2.2.15
Hepatitis B virus [4] = experiment: Antiviral activity against Hepatitis B virus infected in HepG2.2.15 assessed as inhibition of HBsAg production at <227.0 +/- 4.1 uM by EIA; format: functional, organism-based; details: hepg2 2.2.15
Hepatitis B virus [5] = experiment: Antiviral activity against Hepatitis B virus infected in HepG2.2.15 assessed as inhibition of HBV replication at <227.0 +/- 4.1 uM by quantitative Southern blot hybridization analysis; format: functional, organism-based; details: hepg2 2.2.15
Hepatitis B virus [6] = experiment: Antiviral activity against Hepatitis B virus infected in HepG2.2.15 assessed as inhibition of HBsAg production at <86.9 +/- 3.6 uM by EIA; format: functional, organism-based; details: hepg2 2.2.15
Hepatitis B virus [7] = experiment: Antiviral activity against Hepatitis B virus infected in HepG2.2.15 assessed as inhibition of HBV replication at <86.9 +/- 3.6 uM by quantitative Southern blot hybridization analysis; format: functional, organism-based; details: hepg2 2.2.15
Hepatitis B virus [8] = experiment: Antiviral activity against Hepatitis B virus infected in HepG2.2.15 assessed as inhibition of HBsAg production by EIA; format: functional, organism-based; details: HepG2 2.2.15
How it was run: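 HBsAg secreted into the medium by confluent 2.2.15 cultures (RPMI 1640, 2% FBS) measured by semiquantitative enzyme immunoassay eight days after the first of eight consecutive daily treatments. Medium and compound were renewed daily, with an untreated cell control. Gives the 50% inhibitory concentration; mean and SD from three separate experiments.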

[9] = Selectivity index, ratio of CC50 for human HepG2.2.15 cells to IC50 for inhibition of HBsAg production; format: functional
How it was run: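 SI = CC50/IC50. CC50 is from neutral red uptake after 9 days of treatment. IC50 is from HBsAg EIA after eight daily doses, in 2.2.15 cells.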

Hepatitis B virus [10] = experiment: Antiviral activity against Hepatitis B virus infected in HepG2.2.15 assessed as inhibition of HBV replication at <209.8 +/- 4.7 uM by quantitative Southern blot hybridization analysis; format: functional, organism-based; details: hepg2 2.2.15
Hepatitis B virus [11] = experiment: Antiviral activity against Hepatitis B virus infected in HepG2.2.15 assessed as inhibition of HBsAg production at <74.8 +/- 3.9 uM by EIA; format: functional, organism-based; details: hepg2 2.2.15
Hepatitis B virus [12] = experiment: Antiviral activity against Hepatitis B virus infected in HepG2.2.15 assessed as inhibition of HBV replication at <74.8 +/- 3.9 uM by quantitative Southern blot hybridization analysis; format: functional, organism-based; details: hepg2 2.2.15
Hepatitis B virus [13] = experiment: Antiviral activity against Hepatitis B virus infected in HepG2.2.15 assessed as inhibition of HBV replication at <64.5 +/- 2.8 uM by quantitative Southern blot hybridization analysis; format: functional, organism-based; details: hepg2 2.2.15
Hepatitis B virus [14] = experiment: Antiviral activity against Hepatitis B virus infected in HepG2.2.15 assessed as inhibition of HBV replication by quantitative Southern blot hybridization analysis; format: functional, organism-based; details: HepG2 2.2.15
How it was run: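 Confluent 2.2.15 cells in RPMI 1640 with 2% FBS, dosed daily for eight consecutive days, with medium and compound replaced each day; untreated cell control. Intracellular HBV DNA quantified by Southern blot hybridization eight days after first treatment. IC50 is 50% inhibitory concentration; mean and SD of three separate experiments.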

[15] = Selectivity index, ratio of CC50 for human HepG2.2.15 cells to IC50 for inhibition of Hepatitis B virus DNA replication; format: functional
How it was run: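 SI = CC50/IC50. CC50 is from neutral red uptake after 9 days of treatment. IC50 is from Southern blot of intracellular HBV DNA after eight daily doses, in 2.2.15 cells.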

Hepatitis B virus [16] = experiment: Antiviral activity against Hepatitis B virus infected in HepG2.2.15 assessed as inhibition of HBsAg production at <76.3 +/- 3.3 uM by EIA; format: functional, organism-based; details: hepg2 2.2.15
Hepatitis B virus [17] = experiment: Antiviral activity against Hepatitis B virus infected in HepG2.2.15 assessed as inhibition of HBsAg production at <101.2 +/- 3.8 by EIA; format: functional, organism-based; details: hepg2 2.2.15
Hepatitis B virus [18] = experiment: Antiviral activity against Hepatitis B virus infected in HepG2.2.15 assessed as inhibition of HBsAg production at <80.1 +/- 3.5 uM by EIA; format: functional, organism-based; details: hepg2 2.2.15
Hepatitis B virus [19] = experiment: Antiviral activity against Hepatitis B virus infected in HepG2.2.15 assessed as inhibition of HBsAg production at <60.8 +/- 4.6 uM by EIA; format: functional, organism-based; details: hepg2 2.2.15
Hepatitis B virus [20] = experiment: Antiviral activity against Hepatitis B virus infected in HepG2.2.15 assessed as inhibition of HBsAg production at <91.2 +/- 3.5 uM by EIA; format: functional, organism-based; details: hepg2 2.2.15
Hepatitis B virus [21] = experiment: Antiviral activity against Hepatitis B virus infected in HepG2.2.15 assessed as inhibition of HBsAg production at <64.5 +/- 4.2 uM by EIA; format: functional, organism-based; details: hepg2 2.2.15
Hepatitis B virus [22] = experiment: Antiviral activity against Hepatitis B virus infected in HepG2.2.15 assessed as inhibition of HBV replication at <64.5 +/- 4.2 uM by quantitative Southern blot hybridization analysis; format: functional, organism-based; details: hepg2 2.2.15
Hepatitis B virus [23] = experiment: Antiviral activity against Hepatitis B virus infected in HepG2.2.15 assessed as inhibition of HBsAg production at <163.9 +/- 4.4 uM by EIA; format: functional, organism-based; details: hepg2 2.2.15
Hepatitis B virus [24] = experiment: Antiviral activity against Hepatitis B virus infected in HepG2.2.15 assessed as inhibition of HBsAg production at <102.7 +/- 3.3 uM by EIA; format: functional, organism-based; details: hepg2 2.2.15
Hepatitis B virus [25] = experiment: Antiviral activity against Hepatitis B virus infected in HepG2.2.15 assessed as inhibition of HBV replication at <102.7 +/- 3.3 uM by quantitative Southern blot hybridization analysis; format: functional, organism-based; details: hepg2 2.2.15
Hepatitis B virus [26] = experiment: Antiviral activity against Hepatitis B virus infected in HepG2.2.15 assessed as inhibition of HBV replication at <900.5 +/- 5.3 uM by quantitative Southern blot hybridization analysis; format: functional, organism-based; details: hepg2 2.2.15
Hepatitis B virus [27] = experiment: Antiviral activity against Hepatitis B virus infected in HepG2.2.15 assessed as inhibition of HBV replication at <556.9 +/- 1.8 uM by quantitative Southern blot hybridization analysis; format: functional, organism-based; details: hepg2 2.2.15
Hepatitis B virus [28] = experiment: Antiviral activity against Hepatitis B virus infected in HepG2.2.15 assessed as inhibition of HBV replication at <757.8 +/- 4.3 uM by quantitative Southern blot hybridization analysis; format: functional, organism-based; details: hepg2 2.2.15
Hepatitis B virus [29] = experiment: Antiviral activity against Hepatitis B virus infected in HepG2.2.15 assessed as inhibition of HBV replication at <739.9 +/- 3.6 uM by quantitative Southern blot hybridization analysis; format: functional, organism-based; details: hepg2 2.2.15
Hepatitis B virus [30] = experiment: Antiviral activity against Hepatitis B virus infected in HepG2.2.15 assessed as inhibition of HBV replication at <622.8 +/- 3.4 uM by quantitative Southern blot hybridization analysis; format: functional, organism-based; details: hepg2 2.2.15
Hepatitis B virus [31] = experiment: Antiviral activity against Hepatitis B virus infected in HepG2.2.15 assessed as inhibition of HBV replication at <506.3 +/- 3.2 uM by quantitative Southern blot hybridization analysis; format: functional, organism-based; details: hepg2 2.2.15
Hepatitis B virus [32] = experiment: Antiviral activity against Hepatitis B virus infected in HepG2.2.15 assessed as inhibition of HBsAg production at <2183.1 +/- 4.1 by EIA; format: functional, organism-based; details: hepg2 2.2.15

Structure (SMILES)	CC50 at 216 h [1] [µM]	IC50 (Hepatitis B virus [8]) [µM]	Selectivity Index [9]	Selectivity Index [15]	other results
CN(C)Cc1c(O)ccc2c1nc(CSc1ccccc1)n2C	245	–	–	–	IC50 (Hepatitis B virus [2]): Not Active; IC50 (Hepatitis B virus [3]): Not Active
Cn1c(CSc2ccccc2)nc2c(CN3CCCC3)c(O)ccc21	227	–	–	–	IC50 (Hepatitis B virus [4]): Not Active; IC50 (Hepatitis B virus [5]): Not Active
Cn1c(CSc2ccccc2)nc2c(CN3CCOCC3)c(O)ccc21	86.9	–	–	–	IC50 (Hepatitis B virus [6]): Not Active; IC50 (Hepatitis B virus [7]): Not Active
CN1CCN(Cc2c(O)ccc3c2nc(CSc2ccccc2)n3C)CC1	210	27	7.8	–	IC50 (Hepatitis B virus [10]): Not Active
Cn1c(CSc2ccc(F)cc2)nc2c(CN3CCCC3)c(O)ccc21	74.8	–	–	–	IC50 (Hepatitis B virus [11]): Not Active; IC50 (Hepatitis B virus [12]): Not Active
CN1CCN(Cc2c(O)ccc3c2nc(CSc2ccc(F)cc2)n3C)CC1	64.5	10.7	6	–	IC50 (Hepatitis B virus [13]): Not Active
Cn1c(CSc2ccccc2)nc2c(Cn3ccnc3)c(O)ccc21	76.3	–	–	8.4	IC50 (Hepatitis B virus [14]): 9.1 µM; IC50 (Hepatitis B virus [16]): Not Active
Cc1nccn1Cc1c(O)ccc2c1nc(CSc1ccccc1)n2C	101	–	–	13	IC50 (Hepatitis B virus [14]): 7.8 µM; IC50 (Hepatitis B virus [17]): Not Active
Cn1c(CSc2ccc(F)cc2)nc2c(Cn3ccnc3)c(O)ccc21	80.1	–	–	6.9	IC50 (Hepatitis B virus [14]): 11.6 µM; IC50 (Hepatitis B virus [18]): Not Active
Cc1ccc(SCc2nc3c(Cn4ccnc4)c(O)ccc3n2C)cc1	60.8	–	–	1.9	IC50 (Hepatitis B virus [14]): 32.6 µM; IC50 (Hepatitis B virus [19]): Not Active
Cc1ccc(SCc2nc3c(Cn4ccnc4C)c(O)ccc3n2C)cc1	91.2	–	–	2.5	IC50 (Hepatitis B virus [14]): 36.1 µM; IC50 (Hepatitis B virus [20]): Not Active
COc1ccc(SCc2nc3c(Cn4ccnc4)c(O)ccc3n2C)cc1	64.5	–	–	–	IC50 (Hepatitis B virus [21]): Not Active; IC50 (Hepatitis B virus [22]): Not Active
COc1ccc(SCc2nc3c(Cn4ccnc4C)c(O)ccc3n2C)cc1	164	–	–	3.7	IC50 (Hepatitis B virus [14]): 44.5 µM; IC50 (Hepatitis B virus [23]): Not Active
COc1cccc(SCc2nc3c(Cn4ccnc4C)c(O)ccc3n2C)c1	103	–	–	–	IC50 (Hepatitis B virus [24]): Not Active; IC50 (Hepatitis B virus [25]): Not Active
Cn1c(C[S+]([O-])c2ccccc2)nc2c(CN3CCOCC3)c(O)ccc21 (configuration not stated)	900	401	2.2	–	IC50 (Hepatitis B virus [26]): Not Active
Cn1c(C[S+]([O-])c2ccccc2)nc2c(Cn3ccnc3)c(O)ccc21 (configuration not stated)	557	189	2.9	–	IC50 (Hepatitis B virus [27]): Not Active
Cc1ccc([S+]([O-])Cc2nc3c(Cn4ccnc4)c(O)ccc3n2C)cc1 (configuration not stated)	758	176	4.3	–	IC50 (Hepatitis B virus [28]): Not Active
Cn1c(CS(=O)(=O)c2ccccc2)nc2c(CN3CCOCC3)c(O)ccc21	740	326	2.3	–	IC50 (Hepatitis B virus [29]): Not Active
Cn1c(CS(=O)(=O)c2ccccc2)nc2c(Cn3ccnc3)c(O)ccc21	623	70.2	8.9	–	IC50 (Hepatitis B virus [30]): Not Active
Cc1ccc(S(=O)(=O)Cc2nc3c(Cn4ccnc4)c(O)ccc3n2C)cc1	506	62.6	8.1	–	IC50 (Hepatitis B virus [31]): Not Active
Nc1ccn([C@@H]2CS[C@H](CO)O2)c(=O)n1 [LAMIVUDINE]	2180	–	–	9.1	IC50 (Hepatitis B virus [32]): Not Active
